Assays:
Homo sapiens [1] = assay: AUC (0 to t) in human assessed as VP 44469 at 400 mg, po after 24 hrs; format: ADME, organism-based, Plasma; parameters: dose 400 mg, time < 24 hr, route oral; conditions: in vivo
Outline: (§1)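 Healthy adults (n = 20) in a two-sequence crossover with a 1-week washout. Single oral 400 mg dose after overnight fast, 4 h post-dose fast; ketoconazole 400 mg oral given 1 h before in the combination period. Plasma sampled predose and 0.5–24 h; validated LC-MS/MS after solid-phase extraction (5–1,000 ng/ml). AUC0-t by log-linear trapezoidal method; AUC0-∞ = AUC0-t + Clast/λz.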

[2] = Terminal elimination half-life in human at 400 mg, po administered with 400 mg ketoconazole after 7 days; format: ADME, organism-based; conditions: in vivo
Outline: (§2)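 Crossover in healthy adults: single fasted oral 400 mg dose, alone or 1 h after oral ketoconazole 400 mg, with a 1-week washout. Plasma drawn predose through 24 h and assayed by LC-MS/MS. λz from log-linear terminal-phase regression; t1/2 = 0.693/λz; CL/F = dose/AUC0-∞; Vz/F = dose/(λz × AUC0-∞). Nominal times used.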

Homo sapiens [3] = assay: Renal clearance in human assessed as VP 44469 at 400 mg, po administered with 400 mg ketoconazole […]; format: ADME, organism-based, Kidney; conditions: in vivo
[4] = AUC (0 to t) in human at 400 mg, po after 24 hrs; format: ADME, organism-based; parameters: time < 24 hr, dose 400 mg, route oral; conditions: plasma; outline: as §1
Homo sapiens [5] = assay: Drug excretion in human at 400 mg, po administered with 400 mg ketoconazole […]; format: ADME, organism-based; conditions: in vivo
Outline: (§3)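 24-h urine collected from the first void after the oral 400 mg dose, given alone or 1 h after ketoconazole 400 mg, in a crossover of healthy adults. Amount excreted (Ae) measured by LC-MS/MS after solid-phase extraction. Renal clearance = Ae/AUC0-24 from plasma sampled over 24 h.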

[6] = Apparent oral clearance in human at 400 mg, po administered with 400 mg ketoconazole after 7 days; format: ADME, organism-based; conditions: in vivo; outline: as §2
Homo sapiens [7] = assay: Drug excretion in human assessed as VP 44469 at 400 mg, po after 24 hrs; format: ADME, organism-based; conditions: in vivo; outline: as §3
Homo sapiens [8] = assay: Renal clearance in human assessed as VP 44469 at 400 mg, po after 24 hrs; format: ADME, organism-based, Kidney; conditions: in vivo; outline: as §3
Homo sapiens [9] = assay: Tmax in human plasma assessed as VP 44469 at 400 mg, po after 24 hrs; format: ADME, organism-based; conditions: in vivo
Outline: (§4)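 Fasted healthy adults got a single oral 400 mg dose, alone or 1 h after ketoconazole 400 mg orally, in crossover periods separated by 1 week. Blood taken predose and at 0.5, 1, 1.5, 2, 3, 4, 6, 8, 12, 16, 24 h; analytes measured by validated LC-MS/MS. Cmax and tmax read from the profiles; tmax ranks compared by ANOVA.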

Homo sapiens [10] = assay: Tmax in human plasma assessed as VP 44469 at 400 mg, po administered with 400 mg ketoconazole after 7 days; format: ADME, organism-based; conditions: in vivo, 168 h; outline: as §4
Homo sapiens [11] = assay: Terminal elimination half-life in human assessed as VP 44469 at 400 mg, po administered with 400 mg ketoconazole after 7 days; format: ADME, organism-based; conditions: in vivo, 168 h; outline: as §2
[12] = Tmax in human plasma at 400 mg, po administered with 400 mg ketoconazole after 7 days; format: ADME, organism-based; outline: as §4
[13] = AUC (0 to infinity) in human at 400 mg, po administered with 400 mg ketoconazole after 7 days; format: ADME, organism-based; parameters: dose 400 mg, time infinity, route oral; conditions: plasma; outline: as §1
Homo sapiens [14] = assay: AUC (0 to t) in human assessed as VP 44469 at 400 mg, po administered with 400 mg ketoconazole after 7 days; format: ADME, organism-based, Plasma; conditions: in vivo, 168 h; outline: as §1
Homo sapiens [15] = assay: Drug excretion in human assessed as VP 44469 at 400 mg, po administered with 400 mg ketoconazole […]; format: ADME, organism-based; conditions: in vivo
Homo sapiens [16] = assay: AUC (0 to infinity) in human assessed as VP 44469 at 400 mg, po after 24 hrs; format: ADME, organism-based, Plasma; parameters: dose 400 mg, time infinity, route oral; conditions: in vivo; outline: as §1
Homo sapiens [17] = assay: Terminal elimination half-life in human assessed as VP 44469 at 400 mg, po after 24 hrs; format: ADME, organism-based; conditions: in vivo; outline: as §2
Homo sapiens [18] = assay: Toxicity in human assessed as adverse event at 400 mg, po after 24 hrs; format: organism-based; conditions: in vivo
Outline: (§5)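 Healthy volunteers (20 enrolled) given single oral 400 mg doses, with or without oral ketoconazole 400 mg 1 h before, in crossover with a 1-week washout. The investigator recorded all adverse events, grading severity and drug relatedness. Clinical labs ran the day before and after dosing, ECGs predose and at 2 and 4 h, and liver tests at the day-15 follow-up.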

Homo sapiens [19] = assay: Toxicity in human assessed as dysgeusia at 400 mg, po administered with 400 mg ketoconazole after 7 days; format: organism-based; conditions: in vivo, 168 h; outline: as §5
[20] = Cmax in human plasma at 400 mg, po after 24 hrs; format: ADME, organism-based; parameters: dose 400 mg, route oral; outline: as §4
[21] = Renal clearance in human at 400 mg, po administered with 400 mg ketoconazole after 7 days; format: ADME, organism-based, Kidney; conditions: in vivo; outline: as §3
[22] = AUC (0 to infinity) in human at 400 mg, po after 24 hrs; format: ADME, organism-based; parameters: dose 400 mg, route oral, time infinity; conditions: plasma; outline: as §1
Homo sapiens [23] = assay: Volume of distribution with respect to oral bioavailability in human assessed as VP 44469 at 400 mg, po administered with 400 mg ketoconazole after 7 days; format: ADME, organism-based; conditions: in vivo, 168 h; outline: as §2
Homo sapiens [24] = assay: AUC (0 to infinity) in human assessed as VP 44469 at 400 mg, po administered with 400 mg ketoconazole after 7 days; format: ADME, organism-based, Plasma; parameters: dose 400 mg, route oral, time infinity; conditions: in vivo, 168 h; outline: as §1
[25] = Tmax in human plasma at 400 mg, po after 24 hrs; format: ADME, organism-based; outline: as §4
Homo sapiens [26] = assay: Drug excretion in human at 400 mg, po after 24 hrs; format: ADME, organism-based; conditions: in vivo; outline: as §3
Homo sapiens [27] = assay: Apparent oral clearance in human assessed as VP 44469 at 400 mg, po administered with 400 mg ketoconazole after 7 days; format: ADME, organism-based; conditions: in vivo, 168 h; outline: as §2
Homo sapiens [28] = assay: Apparent oral clearance in human assessed as VP 44469 at 400 mg, po after 24 hrs; format: ADME, organism-based; conditions: in vivo; outline: as §2
Homo sapiens [29] = assay: Cmax in human plasma assessed as VP 44469 at 400 mg, po administered with 400 mg ketoconazole after 7 days; format: ADME, organism-based; parameters: dose 400 mg, route oral; conditions: in vivo, 168 h; outline: as §4
[30] = Volume of distribution with respect to oral bioavailability in human at 400 mg, po after 24 hrs; format: ADME, organism-based; conditions: in vivo, read-out: Vss/F; outline: as §2
Homo sapiens [31] = assay: Cmax in human plasma assessed as VP 44469 at 400 mg, po after 24 hrs; format: ADME, organism-based; parameters: dose 400 mg, route oral; conditions: in vivo; outline: as §4
[32] = Apparent oral clearance in human at 400 mg, po after 24 hrs; format: ADME, organism-based; conditions: in vivo; outline: as §2
[33] = Volume of distribution with respect to oral bioavailability in human at 400 mg, po administered with 400 mg ketoconazole after 7 days; format: ADME, organism-based; conditions: in vivo, read-out: Vss/F; outline: as §2
Homo sapiens [34] = assay: Volume of distribution with respect to oral bioavailability in human assessed as VP 44469 at 400 mg, po after 24 hrs; format: ADME, organism-based; conditions: in vivo; outline: as §2
Homo sapiens [35] = assay: Toxicity in human assessed as dysgeusia at 400 mg, po after 24 hrs; format: organism-based; conditions: in vivo; outline: as §5
Homo sapiens [36] = assay: Toxicity in human assessed as adverse event at 400 mg, po administered with 400 mg ketoconazole after 7 days; format: organism-based; conditions: in vivo, 168 h; outline: as §5
Homo sapiens [37] = assay: Toxicity in human assessed as headache at 400 mg, po administered with 400 mg ketoconazole after 7 days; format: organism-based; conditions: in vivo, 168 h; outline: as §5
[38] = AUC (0 to t) in human at 400 mg, po administered with 400 mg ketoconazole after 7 days; format: ADME, organism-based; conditions: plasma; outline: as §1
[39] = Cmax in human plasma at 400 mg, po administered with 400 mg ketoconazole after 7 days; format: ADME, organism-based; parameters: dose 400 mg, route oral; outline: as §4
[40] = Terminal elimination half-life in human at 400 mg, po after 24 hrs; format: ADME, organism-based; conditions: in vivo; outline: as §2

For `CC(C)Nc1nc2cc(Cl)c(Cl)cc2n1[C@H]1O[C@@H](CO)[C@H](O)[C@@H]1O` [MARIBAVIR], the AUC (Homo sapiens [1]) was 15.6 µg·h/mL, the half-life [2] was 6.88 h and the CL_renal (Homo sapiens [3]) was 6876 mL/h. For the same compound, the AUC(0-t) at 24 h [4] was 119 µg·h/mL, the Activity (Homo sapiens [5]) was 9.86 mg and the CL/F [6] was 38.7 mL/min. It also gave an Activity (Homo sapiens [7]) of 110 mg, a CL_renal (Homo sapiens [8]) of 7637 mL/h and a Tmax (Homo sapiens [9]) of 2.5 h. It also gave a Tmax (Homo sapiens [10]) of 5.5 h, a t1/2 (Homo sapiens [11]) of 11.8 h and a Tmax [12] of 1.9 h. It also gave an AUC(0-inf) [13] of 194 µg·h/mL, an AUC (Homo sapiens [14]) of 14.7 µg·h/mL and an Activity (Homo sapiens [15]) of 95 mg. For the same compound, the AUC (Homo sapiens [16]) was 17.4 µg·h/mL, the t1/2 (Homo sapiens [17]) was 6.83 h and the Activity (Homo sapiens [18]) was 47%. The Activity (Homo sapiens [19]) was 35%, the Cmax [20] was 19800 ng/mL and the CL renal at 168 h [21] was 0.953 mL/min. For the same compound, the AUC(0-inf) [22] was 126 µg·h/mL, the Vz/F (Homo sapiens [23]) was 342 L and the AUC (Homo sapiens [24]) was 20.5 µg·h/mL. It also gave a Tmax [25] of 1.7 h, an Activity (Homo sapiens [26]) of 4.12 mg and a CL/F (Homo sapiens [27]) of 21.1 L/h. It also gave a CL/F (Homo sapiens [28]) of 23.8 L/h, a Cmax (Homo sapiens [29]) of 1000 ng/mL and a Vd/F [30] of 27.5 L. The Cmax (Homo sapiens [31]) was 1600 ng/mL, the CL/F [32] was 59.3 mL/min and the Vd/F [33] was 21.6 L. The Vss/F (Homo sapiens [34]) was 235 L, the Activity (Homo sapiens [35]) was 47% and the Activity (Homo sapiens [36]) was 45%. The Activity (Homo sapiens [37]) was 10%, the AUC(0-t) at 168 h [38] was 173 µg·h/mL and the Cmax [39] was 21800 ng/mL. It also gave a half-life [40] of 5.73 h.

Source: ChEMBL document CHEMBL1255341, “Effect of ketoconazole on the pharmacokinetics of maribavir in healthy adults” (Antimicrob Agents Chemother, 2008)
